From ChEMBL document CHEMBL4177551, “Bioactive Triterpenoids from the Twigs of Chaenomeles sinensis” (J Nat Prod, 2017)

Tests used:
[1] = Cytotoxicity in rat C6 cells assessed as cell viability at 20 uM incubated for 24 hrs by MTT assay relative to untreated control; type: cell-based; details: read-out: Activity
Summary of the method: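 C6 glioma cells were seeded at 1 × 10^5 cells/well. After 24 h, medium was switched to serum-free DMEM and compounds were added at 20 μM for 24 h. Viability was read by MTT and expressed as % of untreated cells. Values are means ± SD of three independent experiments.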

SK-MEL-2 = assay: Cytotoxicity against human SK-MEL-2 cells assessed as inhibition of cell growth by SRB assay; type: functional, cell-based
Summary of the method: (§1)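 Human tumour lines A549, SK-OV-3, SK-MEL-2 and HCT15 (from ATCC) were tested by sulforhodamine B assay. IC50 is the concentration giving 50% inhibition of cell growth. Cisplatin served as positive control.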

C6 = assay: Neuroprotective activity in rat C6 cells assessed as induction of nerve growth factor secretion at 20 uM incubated for 24 hrs by ELISA method relative to untreated control; type: functional
Summary of the method: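 C6 glioma cells seeded at 1 × 10^5 cells/well and cultured 24 h. They were then switched to serum-free DMEM with compound at 20 μM for a further 24 h. NGF secreted into the conditioned medium was quantified by ELISA and expressed as percent of untreated control (100%). Mean ± SD of three independent experiments.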

HCT-15 = assay: Cytotoxicity against human HCT15 cells assessed as inhibition of cell growth by SRB assay; type: functional, cell-based; summary of the method: as §1
SK-OV-3 = assay: Cytotoxicity against human SKOV3 cells assessed as inhibition of cell growth by SRB assay; type: functional, cell-based; summary of the method: as §1
A549 = assay: Cytotoxicity against human A549 cells assessed as inhibition of cell growth by SRB assay; type: functional, cell-based; summary of the method: as §1
BV-2 = assay: Anti-inflammatory in mouse BV2 cells assessed as inhibition of LPS-induced nitric oxide production pre-incubated before LPS challenge for 24 hrs by Griess reagent based assay; type: functional, cell-based
Summary of the method: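 BV2 microglia seeded at 4 × 10^4 cells/well, treated with or without graded compound concentrations, then stimulated with LPS (100 ng/mL) for 24 h. Nitrite in the medium was measured with Griess reagent (0.1% N-1-naphthylethylenediamine dihydrochloride, 1% sulfanilamide, 5% phosphoric acid), 1:1 with supernatant for 10 min, A570. Quantified against a sodium nitrite standard. IC50 = concentration giving 50% inhibition of NO production.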

[2] = Cytotoxicity in mouse BV2 cells assessed as cell viability at 20 uM incubated for 24 hrs by MTT assay relative to untreated control; type: cell-based, BV-2; details: read-out: Activity
Summary of the method: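 BV2 cells in the LPS-stimulated NO assay (LPS 100 ng/mL, 24 h) were exposed to 20 μM compound. Viability was read by MTT assay and expressed as percent. Mean ± SD of three independent experiments.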

| Compound | viability at 24 h, 20 µM [1] [%] | IC50 (SK-MEL-2) [µM] | Activity (C6) [%] | IC50 (HCT-15) [µM] | IC50 (SK-OV-3) [µM] | IC50 (A549) [µM] | IC50 (BV-2) [µM] | viability at 24 h, 20 µM [2] [%] |
| --- | --- | --- | --- | --- | --- | --- | --- | --- |
| C=C(C)[C@@H]1CC[C@]2(C(=O)O)CC[C@]3(C)[C@H](CC[C@@H]4[C@@]5(C)CC[C@H](OC(=O)/C=C/c6ccc(O)c(O)c6)C(C)(C)[C@@H]5CC[C@]43C)[C@@H]12 | 95 | > 10 | 355.7 | > 10 | > 10 | 9.9 |  |  |
| C=C(C)[C@@H]1CC[C@]2(C(=O)O)CC[C@]3(C)[C@H](CC[C@@H]4[C@@]5(C)CC[C@H](OC(=O)/C=C\c6ccc(O)c(O)c6)C(C)(C)[C@@H]5CC[C@]43C)[C@@H]12 |  | 6.7 |  | 3.8 | 7.5 | 0.9 | 13.4 | 35.3 |
| CC1(C)CC[C@]2(C(=O)O)CC[C@]3(C)C(=CC[C@@H]4[C@@]5(C)C[C@@H](O)[C@@H](O)C(C)(C)[C@@H]5CC[C@]43C)[C@@H]2C1 |  |  |  |  |  |  | 21.6 | 87 |
| C=C(C)[C@@H]1CC[C@]2(CO)CC[C@]3(C)[C@H](CC[C@@H]4[C@@]5(C)CC[C@H](OC(=O)/C=C\c6ccc(O)c(O)c6)C(C)(C)[C@@H]5CC[C@]43C)[C@@H]12 |  | 2 |  | > 10 | 8.4 | > 10 |  |  |
| COc1cc(/C=C\C(=O)O[C@H]2[C@H](O)C[C@]3(C)[C@H]4CC=C5[C@H]6[C@](C(=O)O)(CC[C@@H](C)[C@@]6(C)O)CC[C@@]5(C)[C@]4(C)CC[C@H]3C2(C)C)ccc1O |  |  |  |  |  |  | 37.1 | 111 |
| C=C(C)[C@@H]1CC[C@]2(CO)CC[C@]3(C)[C@H](CC[C@@H]4[C@@]5(C)CC[C@H](OC(=O)/C=C/c6ccc(O)c(O)c6)C(C)(C)[C@@H]5CC[C@]43C)[C@@H]12 |  | 2.9 |  | > 10 | 9 | > 10 |  |  |
| C=C(C)[C@@H]1CC[C@]2(C(=O)O)CC[C@]3(C)[C@H](CC[C@@H]4[C@@]5(C)C[C@@H](O)[C@H](O)C(C)(C)[C@@H]5CC[C@]43C)[C@@H]12 [ALPHITOLIC ACID] |  |  |  |  |  |  | 14.5 | 71 |
| C=C(C)[C@@H]1CC[C@]2(C(=O)O)CC[C@]3(C)[C@H](CC[C@@H]4[C@@]5(C)CC[C@H](O)C(C)(C)[C@@H]5CC[C@]43C)[C@@H]12 [BETULINIC ACID] | 77.3 | > 10 | 177.6 | 8.7 | > 10 | 3.1 | 4.5 | 59.6 |
| C[C@H]1[C@H](C)CC[C@]2(C(=O)O)CC[C@]3(C)C(=CC[C@@H]4[C@@]5(C)C[C@@H](O)[C@H](O)C(C)(C)[C@@H]5CC[C@]43C)[C@H]12 [COROSOLIC ACID] |  |  |  |  |  |  | 47.1 | 100 |
| C=C(C)[C@@H]1CC[C@]2(CO)CC[C@]3(C)[C@H](CC[C@@H]4[C@@]5(C)CC[C@H](O)[C@](C)(CO)[C@@H]5CC[C@]43C)[C@@H]12 [ILEKUDINOL C] |  | > 10 |  | > 10 | > 10 | 5.1 | 25.5 | 88 |
| CC1(C)CC[C@]2(C(=O)O)CC[C@]3(C)C(=CC[C@@H]4[C@@]5(C)C[C@@H](O)[C@H](O)C(C)(C)[C@@H]5CC[C@]43C)[C@@H]2C1 [MASLINIC ACID] |  |  |  |  |  |  | 17.8 | 30.4 |
| CCCCC/C=C/C(=O)CCc1ccc(O)c(OC)c1 [SHOGAOL] | 126 |  | 168.6 |  |  |  |  |  |
| CNC(=N)NCCC[C@H](N)C(=O)O [TILARGININE] |  |  |  |  |  |  | 21.8 | 114 |
| C[C@@H]1CC[C@]2(C(=O)O)CC[C@]3(C)C(=CC[C@@H]4[C@@]5(C)C[C@@H](O)[C@H](O)C(C)(C)[C@@H]5CC[C@]43C)[C@@H]2[C@]1(C)O [TOMENTIC ACID] | 100 |  | 167.4 |  |  |  |  |  |
